This note sets out measurements from ChEMBL document CHEMBL6127151, “Cyclic Peptide C5aR1 Antagonist Design Using Solution Conformational Analysis Derived from Residual Dipolar Couplings” (ACS Med Chem Lett, 2024).

The structures appear in SMILES notation. Bounds are passed on as bounds.

The target in data set [1] is T1, C5a anaphylatoxin chemotactic receptor 1 (Homo sapiens) (UniProt P21730).
T1 sequence (whole entry): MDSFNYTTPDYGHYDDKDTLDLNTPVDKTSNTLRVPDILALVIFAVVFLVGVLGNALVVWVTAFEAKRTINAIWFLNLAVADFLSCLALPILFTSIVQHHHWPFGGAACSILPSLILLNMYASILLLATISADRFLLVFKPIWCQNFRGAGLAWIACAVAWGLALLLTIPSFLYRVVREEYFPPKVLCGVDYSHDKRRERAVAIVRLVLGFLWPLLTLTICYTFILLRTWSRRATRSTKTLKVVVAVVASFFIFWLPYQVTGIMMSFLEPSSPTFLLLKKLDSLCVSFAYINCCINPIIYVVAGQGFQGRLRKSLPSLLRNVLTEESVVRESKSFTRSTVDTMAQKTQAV
Briefly: Binding affinity to C5aR1 receptor (unknown origin) assessed as binding constant. As to conditions: time 10.0 min.

Data set [2] in a line: Passive permeability across apical to basolateral side in dog RRCK cells incubated for 30 mins. As to conditions: MDCK, read-out: permeability. Type of data set: ADME, cell-based, Canis lupus familiaris, MDCKII-LE. Put shortly: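 Passive absorptive permeability was measured from the apical to the basolateral side in RRCK cells after a 30 min preincubation. Values are reported as the mean, in 10–6 cm/s.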

Turning to `CCCC[C@@H]1NC(=O)[C@H](Cc2ccc(F)cc2)N(C)C(=O)[C@@H](CC2CCCCC2)NC(=O)[C@@H]2CCCN2C(=O)[C@@H](NC(=O)[C@@H](C)Cc2ccccc2)CCCN(C)C1=O`, the Kb in data set [1] is above 10 µM. Further, in data set [2], the Papp A→B at 0.5 h came to 2.6 ×10⁻⁶ cm/s.
`C[C@@H](Cc1ccccc1)C(=O)N[C@H]1CCN(C)C(=O)C[C@H](Cc2ccccc2)NC(=O)[C@H](Cc2ccc(F)cc2)NC(=O)[C@@H](CC2CCCCC2)NC(=O)[C@@H]2CCCN2C1=O`: in data set [1] (filed as antagonist), the Kb amounted to 0.00552 µM. Also, the Papp A→B at 0.5 h in data set [2] amounted to 5 ×10⁻⁶ cm/s.
On the same counts, the results for `C[C@@H](Cc1ccccc1)C(=O)N[C@H]1CC[C@H]2CCCN2C(=O)[C@H](Cc2ccccc2)NC(=O)[C@H](Cc2ccc(F)cc2)NC(=O)[C@@H](CC2CCCCC2)NC(=O)[C@@H]2CCCN2C1=O` are 0.0465 µM and 3.4 ×10⁻⁶ cm/s.
On the same counts, the results for `C[C@@H](Cc1ccccc1)C(=O)N[C@H]1CCN(C)C(=O)C[C@H](Cc2ccccc2)NC(=O)[C@H](Cc2ccc(F)cc2)N(C)C(=O)[C@@H](CC2CCCCC2)NC(=O)[C@@H]2CCCN2C1=O` are 0.127 µM and 2.1 ×10⁻⁶ cm/s.
In the case of `CCCC[C@H]1C(=O)N(C)CCC[C@H](NC(=O)[C@@H](C)Cc2ccccc2)C(=O)N2CCC[C@H]2C(=O)N[C@H](CC2CCCCC2)C(=O)N[C@@H](Cc2ccc(F)cc2)C(=O)N1C`, in data set [1], the Kb was above 9.5 µM. Besides, the Papp A→B at 0.5 h in data set [2] was 4.2 ×10⁻⁶ cm/s.
Turning to `C[C@@H](Cc1ccccc1)C(=O)N[C@@H]1C(=O)N2CCC[C@H]2C(=O)N[C@H](CC2CCCCC2)C(=O)N[C@@H](Cc2ccc(F)cc2)C(=O)N[C@@H](Cc2ccccc2)C(=O)N2CCC1CC2`, the Kb in data set [1] (filed as antagonist) stood at 0.0828 µM. For the same compound, in data set [2], the Papp A→B at 0.5 h was determined as 6.5 ×10⁻⁶ cm/s.
On to `C[C@@H](Cc1ccccc1)C(=O)N[C@H]1CCCN(C)C(=O)[C@H](Cc2ccccc2)NC(=O)[C@H](Cc2ccc(F)cc2)NC(=O)[C@@H](CC2CCCCC2)NC(=O)[C@H]([C@@H](C)O)NC1=O`, for which the Kb in data set [1] (filed as antagonist) turned out to be 0.0389 µM. For the same compound, the Papp A→B at 0.5 h in data set [2] was 5.5 ×10⁻⁶ cm/s.
As to `CCN1CC[C@H](NC(=O)c2ccnn2-c2ccccc2)C(=O)N[C@@H]([C@@H](C)O)C(=O)N[C@@H](CC(C)C)C(=O)N[C@@H](Cc2ccc(F)cc2)C(=O)N[C@@H](Cc2ccccc2)CC1=O`, the Kb in data set [1] (filed as antagonist) is 0.054 µM. Also, the Papp A→B at 0.5 h in data set [2] turned out to be 0.4 ×10⁻⁶ cm/s.
As to `C[C@@H](Cc1ccccc1)C(=O)N[C@H]1CCCN(C)C(=O)[C@H](Cc2ccccc2)NC(=O)[C@H](Cc2ccc(F)cc2)NC(=O)[C@@H](CC2CCCCC2)NC(=O)[C@@H]2CCN2C1=O`, the Kb in data set [1] (filed as antagonist) came to 0.0575 µM. In addition, the Papp A→B at 0.5 h in data set [2] turned out to be 11.1 ×10⁻⁶ cm/s.
Regarding `CCCC[C@@H]1NC(=O)[C@H](Cc2ccc(F)cc2)NC(=O)[C@@H](CC2CCCCC2)N(C)C(=O)[C@@H]2CCCN2C(=O)[C@@H](NC(=O)[C@@H](C)Cc2ccccc2)CCCN(C)C1=O`, the Kb in data set [1] was above 10 µM. For the same compound, in data set [2], the Papp A→B at 0.5 h was 4.4 ×10⁻⁶ cm/s.
Take `C[C@@H](Cc1ccccc1)C(=O)N[C@H]1CCCN(C)C(=O)[C@H](Cc2ccccc2)NC(=O)[C@H](Cc2ccc(F)cc2)NC(=O)[C@@H](CC2CCCCC2)NC(=O)[C@@H]2CCCN2C1=O`: the Kb in data set [1] (filed as antagonist) turned out to be 0.0363 µM. Moreover, the Papp A→B at 0.5 h in data set [2] was 2.6 ×10⁻⁶ cm/s.
